Screens: PubChem, The Scripps Research Institute Molecular Screening Center
IMP-1 inh-1 = inhibitors of Pseudomonas aeruginosa IMP-1 metallo-beta-lactamase; purified IMP-1, nitrocefin hydrolysis, epi-absorbance fluorescence; AID 1556; inhibition, % at 5.6 µM; hit rate 0.45% among 290,000;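 active means inhibition above the mean plus 3 SD of all compounds in the same screening run, cut at about 4.5% in these data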
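System: Purified recombinant IMP-1 metallo-beta-lactamase enzyme | Measured by: Fluorescence quenching readout, ex 480/em 530 nm | Replication: Singlicate | Incubation: 15 min preincubation plus 25 min reaction at 25 °C | Evaluation: Percent inhibition from optical density relative to buffer-blank wells | Benchmarks: DMSO with and without IMP-1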
pPAFAH FP inh = inhibitors of human plasma PAF acetylhydrolase (pPAFAH) | inhibition, % at 3.39 µM | AID 463082 | recombinant pPAFAH, FP-rhodamine probe fluorescence polarization | hit rate 1.5% among 330,000;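 active means inhibition above the mean inhibition across the screen plus 3 SD, cut at about 25% in these data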;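 further: inhibitors block binding of the rhodamine activity-based probe so polarization drops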
PAFAH1B2 FP inh = PAFAH1B2 (human) inhibition; P68402; recombinant PAFAH1B2, FP-rhodamine activity probe, fluorescence polarization; inhibition, % at 3.39 µM; hit rate 1.2% among 340,000; AID 492953;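 active means inhibition above the mean of all tested compounds plus 3 SD, cut at about 24% in these data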
Target sequence (P68402 whole entry, looked up): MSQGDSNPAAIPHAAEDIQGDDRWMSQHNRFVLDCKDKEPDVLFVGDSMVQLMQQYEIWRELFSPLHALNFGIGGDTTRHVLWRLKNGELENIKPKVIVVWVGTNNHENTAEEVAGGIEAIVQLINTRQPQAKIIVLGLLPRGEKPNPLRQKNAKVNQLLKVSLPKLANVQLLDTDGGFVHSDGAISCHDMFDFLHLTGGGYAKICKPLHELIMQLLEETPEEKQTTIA
PAFAH2 FP inh = PAFAH2 (human) inhibition; Q99487; hit rate 0.99% among 340,000; recombinant PAFAH2, FP-rhodamine activity probe, fluorescence polarization; AID 492956; inhibition, % at 3.39 µM;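 active means inhibition above the mean over all tested compounds plus 3 SD, cut at about 30% in these data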;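 further: inhibitors block probe labeling of enzyme so polarization drops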
PAFAH1B3 inh = blocks human PAF acetylhydrolase 1B catalytic subunit 3 | Q15102 | hit rate 0.28% among 340,000 | inhibition, % at 3.39 µM | recombinant PAFAH1B3, FP-rhodamine probe, fluorescence polarization;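 active means inhibition above the screen-wide average of all tested compounds plus 3 SD, cut at about 25% in these data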
Target sequence (Q15102 whole entry, looked up): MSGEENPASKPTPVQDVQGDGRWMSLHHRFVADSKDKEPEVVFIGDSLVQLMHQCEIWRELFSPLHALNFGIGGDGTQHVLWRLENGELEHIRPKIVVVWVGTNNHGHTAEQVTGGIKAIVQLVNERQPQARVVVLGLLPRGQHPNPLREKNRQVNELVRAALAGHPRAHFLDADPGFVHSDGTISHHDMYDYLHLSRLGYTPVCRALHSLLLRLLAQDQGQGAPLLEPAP
VIM-2 inhibitor = inhibitors of Pseudomonas aeruginosa VIM-2 metallo-beta-lactamase; purified VIM-2, nitrocefin hydrolysis, epi-absorbance fluorescence; inhibition, % at 5.6 µM; hit rate 0.89% among 290,000;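 active means inhibition above the mean of all tested compounds plus 3 SD, cutoff set per screening run, cut at about 7.5% in these data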;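 further: red hydrolysis product quenches plate fluorescence so inhibitors raise well fluorescence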
IMP-1 inh-2 = blocks IMP-1 metallo-beta-lactamase in VIM-2 selectivity screen. shares compounds with VIM-2 inhibitor. purified IMP-1, nitrocefin hydrolysis, epi-absorbance fluorescence. inhibition, % at 5.6 µM. 1,300 tested, under 10 active; call rule not given here
VIM-2 FRET ctr = inhibits VIM-2 in FRET assay to exclude epi-absorbance artifacts | purified VIM-2, CCF2 FRET substrate hydrolysis | shares compounds with VIM-2 inhibitor | hit rate 23% among 1,300 | inhibition, % at 5.6 µM;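 active means inhibition above the mean of all tested compounds plus 3 SD, cut at about 19% in these data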
TEM-1 counter-1 = blocks E. coli TEM-1 beta-lactamase in VIM-2 selectivity screen; Purified TEM-1, nitrocefin hydrolysis, epi-absorbance fluorescence; hit rate 3% among 1,300; shares compounds with VIM-2 inhibitor; inhibition, % at 5.6 µM; AID 1866;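 active means inhibition above that campaign's mean inhibition plus 3 SD, cut at about 0.46% in these data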
Target sequence (P62593 whole entry, looked up): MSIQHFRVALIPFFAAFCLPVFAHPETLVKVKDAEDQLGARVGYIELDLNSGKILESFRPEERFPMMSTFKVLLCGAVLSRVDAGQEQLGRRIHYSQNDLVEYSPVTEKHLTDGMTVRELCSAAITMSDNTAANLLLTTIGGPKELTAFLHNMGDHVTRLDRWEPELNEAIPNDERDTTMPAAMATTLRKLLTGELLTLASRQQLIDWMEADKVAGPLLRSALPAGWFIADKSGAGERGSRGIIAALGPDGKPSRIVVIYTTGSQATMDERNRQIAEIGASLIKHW
VIM-2 inh conf = confirmation of P. aeruginosa VIM-2 metallo-beta-lactamase inhibitors. shares compounds with VIM-2 inhibitor. purified VIM-2, nitrocefin hydrolysis, epi-absorbance. inhibition, % at 5.6 µM. hit rate 96% among 1,300. AID 2187;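 active means inhibition of the VIM-2 beta-lactamase enzyme above about 11% from the earlier first-round screen, limit read from the data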
VIM-2 inh confirm = VIM-2 inhibition, confirmation assay. shares compounds with IMP-1 inh-1. purified VIM-2 enzyme, nitrocefin absorbance. inhibition, % at 5.6 µM. hit rate 73% among 200. AID 1860; in the data active means inhibition above about 8%
TEM-1 counter-2 = blocks E. coli TEM-1 beta-lactamase, VIM-2 IMP-1 counter-screen; shares compounds with IMP-1 inh-1; nitrocefin absorbance inhibition; inhibition, % at 5.6 µM; hit rate 50% among 200; AID 2184; in the data active means inhibition above about 0.66%
IMP-1 confirm = confirmation of P. aeruginosa IMP-1 metallo-beta-lactamase inhibitors; AID 2189; inhibition, % at 5.6 µM; purified IMP-1 enzyme, absorbance substrate hydrolysis; hit rate 60% among 200; shares compounds with IMP-1 inh-1; in the data active means inhibition above about 4.9%
pPAFAH FP conf = confirmation of human plasma PAF acetylhydrolase (pPAFAH) inhibitors; shares compounds with pPAFAH FP inh; recombinant pPAFAH, FP-Rh probe fluorescence polarization; AID 463230; inhibition, % at 3.39 µM; hit rate 72% among 2,300;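 active means mean inhibition of the triplicate above the hit cutoff set for the earlier primary screen, cut at about 25% in these data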
PAFAH2 FP conf = PAFAH2 (human) inhibition, confirmed | hit rate 65% among 2,300 | AID 493030 | shares compounds with PAFAH2 FP inh | inhibition, % at 3.39 µM | recombinant PAFAH2, FP-rhodamine activity probe, fluorescence polarization;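 active means mean inhibition over three repeats above a set limit taken from the earlier primary screen, cut at about 30% in these data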;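 further: inhibitor blocks binding of rhodamine activity probe so polarization falls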
PAFAH1B3 conf FP = confirmation of human PAFAH1B3 inhibitors. shares compounds with PAFAH1B3 inh. recombinant PAFAH1B3, FP-Rh activity-based probe, fluorescence polarization. inhibition, % at 3.39 µM. hit rate 30% among 390;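 active means average inhibition over triplicate runs above the hit cutoff set in the earlier primary screen, cut at about 25% in these data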
Each line names hits and unclear results; the compound was inactive in the other large screens (follow-up assays come after a bar, where shown). Hits are enriched below; roughly 3.6% of the tested compounds scored in any of these assays.

CCCN(CCC)CCCNC(=O)c1cc2c(=O)n(C)c3ccccc3c2n1C	VIM-2 inhibitor 26 | IMP-1 inh-2 inactive | VIM-2 FRET ctr inactive | TEM-1 counter-1 inactive | VIM-2 inh conf 30
CN(C)c1nc(N(C)C)nc(N(C#N)CN2C(=O)c3ccccc3S2(=O)=O)n1	none
COc1cc(OC)c(OC)cc1CNC(=O)c1ccc(COc2ccccc2)cc1	none
Cc1sc2c(=O)n3c(nc2c1C(=O)NCCCN1CCOCC1)CCCCC3	VIM-2 inhibitor 17.8 | IMP-1 inh-2 inactive | VIM-2 FRET ctr inactive | TEM-1 counter-1 inactive | VIM-2 inh conf 36.3
CN1CCN(C(=O)CNc2ccc(C(F)(F)F)cc2[N+](=O)[O-])CC1	VIM-2 inhibitor 24 | IMP-1 inh-2 inactive | VIM-2 FRET ctr inactive | TEM-1 counter-1 inactive | VIM-2 inh conf 38
COc1ccc(N(CC(=O)NCCSC2CCCCC2)S(=O)(=O)c2ccccc2)c(OC)c1	none
CCCCc1cc(=O)oc2cc(C)c(CN3CCCC3)c(O)c12	IMP-1 inh-1 14, pPAFAH FP inh 30, VIM-2 inhibitor 8.3 | VIM-2 inh confirm inactive | TEM-1 counter-2 inactive | IMP-1 confirm 5.6
Oc1ccc(CCNc2c3ccccc3nc3ccccc23)cc1O	PAFAH1B3 inh 40, VIM-2 inhibitor 17 | IMP-1 inh-2 inactive | VIM-2 FRET ctr inactive | TEM-1 counter-1 inactive | VIM-2 inh conf 21 | PAFAH1B3 conf FP 33
COc1cccc(N2CC(C(=O)Nc3ccc(F)cc3)CC2=O)c1 (configuration not stated)	none
CCN(CC)CCOc1ncnc2c1oc1ccccc12	VIM-2 inhibitor 14.6 | IMP-1 inh-2 inactive | VIM-2 FRET ctr inactive | TEM-1 counter-1 inactive | VIM-2 inh conf 13.8
COc1ccccc1N(Cc1ccccc1)S(=O)(=O)c1cccc(C(=O)Nc2cc(C)ccn2)c1	none
CCCOc1ccc(-c2c(C(=O)N/N=C/C3CCCCC3)nnn2-c2nonc2N)cc1	none
CN1CCN(Cc2cc(=O)oc3cc4c(cc23)CCC4)CC1	pPAFAH FP inh 37, VIM-2 inhibitor 18 | IMP-1 inh-2 inactive | VIM-2 FRET ctr inactive | TEM-1 counter-1 inactive | VIM-2 inh conf 30 | pPAFAH FP conf inactive
CN(C)CC1CCC/C(=C/c2ccc(Cl)cc2)C1=O (configuration not stated)	none (no result: IMP-1 inh-1, pPAFAH FP inh, VIM-2 inhibitor)
CC(C)n1c(=N)c(C(=O)NCCc2ccccc2)cc2c(=O)n3ccccc3nc21	none
CCCc1cc(=O)oc2c3c(cc(OCC(=O)N[C@@H](CSC)C(=O)O)c12)OC(C)(C)CC3	PAFAH2 FP inh 34, VIM-2 inhibitor 37 (no result: pPAFAH FP inh) | IMP-1 inh-2 inactive | VIM-2 FRET ctr 68 | TEM-1 counter-1 inactive | VIM-2 inh conf 44 | PAFAH2 FP conf inactive
CN(C)CCNC(=O)c1cc2c(=O)n(C)c3ccccc3c2n1C	PAFAH2 FP inh 47, VIM-2 inhibitor 17 | IMP-1 inh-2 inactive | VIM-2 FRET ctr inactive | TEM-1 counter-1 inactive | VIM-2 inh conf 28 | PAFAH2 FP conf inactive
CCN(CC(=O)NCc1ccc(Cl)cc1)C(=O)NCc1ccc(Cl)cc1	none
CC(C)Oc1ccc(S(=O)(=O)N2CCOCC2)cc1NC(=O)CN1C(=O)NC2(CCCC2)C1=O	none
CC(C)c1ccc(NC2CCCN(C(=O)c3cccc4nccnc34)C2)cc1 (configuration not stated)	none
CN1CCN(c2ccc(NC(=O)COc3ccccc3[N+](=O)[O-])cc2)CC1	VIM-2 inhibitor 45 | IMP-1 inh-2 inactive | VIM-2 FRET ctr inactive | TEM-1 counter-1 inactive | VIM-2 inh conf 66
O=C1C(C=NCCCn2ccnc2)=C(O)c2ccccc21	none
Cc1ccc(S(=O)(=O)N(CC(=O)Nc2ccccc2C(=O)O)c2ccccc2C)cc1	none
CCOC(=O)C1=C(COC(=O)c2sccc2C)NC(=O)NC1C (configuration not stated)	none (no result: IMP-1 inh-1, VIM-2 inhibitor)
Cc1c(Br)cc(C(=O)OC2CCN(C)CC2)c(C)c1C	VIM-2 inhibitor 13 | IMP-1 inh-2 inactive | VIM-2 FRET ctr inactive | TEM-1 counter-1 inactive | VIM-2 inh conf 17
O=c1c2cccc3c2c(nn1CN1CCOCC1)-c1ccccc1-3	PAFAH1B3 inh 26, VIM-2 inhibitor 26 | IMP-1 inh-2 inactive | VIM-2 FRET ctr inactive | TEM-1 counter-1 inactive | VIM-2 inh conf 33 | PAFAH1B3 conf FP 36
COC(=O)c1c(NC(=O)c2cccc(N3C(=O)CCC3=O)c2)sc2c1CCN(C(C)=O)C2	VIM-2 inhibitor 24 | IMP-1 inh-2 inactive | VIM-2 FRET ctr inactive | TEM-1 counter-1 inactive | VIM-2 inh conf 39
CCNS(=O)(=O)c1ccc(NC(=O)Nc2ccccc2OC)cc1	none
O=C(COc1cc(F)ccc1[N+](=O)[O-])NCCN1C(=O)CSC1=O	none (no result: IMP-1 inh-1, VIM-2 inhibitor)
CCOC(=O)c1sc2nc(C)nc(NCc3cccnc3)c2c1C	VIM-2 inhibitor 24 | IMP-1 inh-2 inactive | VIM-2 FRET ctr inactive | TEM-1 counter-1 inactive | VIM-2 inh conf 50
Cc1cccn2c(=O)c3cc(C(=O)NCc4cccnc4)c(=N)n(C(C)C)c3nc12	VIM-2 inhibitor 20 | IMP-1 inh-2 inactive | VIM-2 FRET ctr inactive | TEM-1 counter-1 inactive | VIM-2 inh conf 31
